Columns and labels:
[1] = target: T1, Protein kinase C delta type (Mus musculus, UniProt P28867); test: Tested for ability to displace […] phorbol 12,13- dibutyrate binding from recombinant C1b domain of murine Protein kinase C delta in presence of [Ca2+]
[2] = target: T1, Protein kinase C delta type; test: Tested for ability to displace […] phorbol 12,13- dibutyrate binding from recombinant murine Protein kinase C delta in presence of [Ca2+]
[3] = target: T2, Protein kinase C beta type (Homo sapiens, UniProt P05771); test: Inhibition of human PKC beta-1
T2 sequence (P05771 whole entry): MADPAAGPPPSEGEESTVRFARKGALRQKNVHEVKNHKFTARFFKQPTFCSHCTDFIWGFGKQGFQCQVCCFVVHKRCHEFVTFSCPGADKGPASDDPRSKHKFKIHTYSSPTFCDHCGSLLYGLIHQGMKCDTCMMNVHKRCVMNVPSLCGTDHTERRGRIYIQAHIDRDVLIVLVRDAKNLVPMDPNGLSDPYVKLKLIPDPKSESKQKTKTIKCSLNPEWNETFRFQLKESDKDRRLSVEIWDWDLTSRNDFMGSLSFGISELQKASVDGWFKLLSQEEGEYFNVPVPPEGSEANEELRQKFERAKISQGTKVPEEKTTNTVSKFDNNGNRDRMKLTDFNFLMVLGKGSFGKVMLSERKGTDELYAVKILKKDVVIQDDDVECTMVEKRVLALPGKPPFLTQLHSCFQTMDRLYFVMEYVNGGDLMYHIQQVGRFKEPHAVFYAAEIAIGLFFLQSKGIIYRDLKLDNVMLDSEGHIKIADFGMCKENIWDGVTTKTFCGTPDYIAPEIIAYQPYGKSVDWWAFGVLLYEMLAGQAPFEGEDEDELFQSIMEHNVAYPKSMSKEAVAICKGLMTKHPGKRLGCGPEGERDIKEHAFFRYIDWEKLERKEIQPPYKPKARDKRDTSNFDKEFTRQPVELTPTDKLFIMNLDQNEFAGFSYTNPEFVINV
Summary of the method: (§1)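 Ligand interaction with each PKC isozyme (α, δ, β1, γ or ε) was measured as competition by the nonradioactive ligand against [³H]PDBU binding to that isozyme, using an earlier published method. Affinities are expressed as Ki.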

[4] = target: T3, Protein kinase C epsilon type (Homo sapiens, UniProt Q02156); test: Binding affinity for human Protein kinase C epsilon; summary of the method: as §1
T3 sequence (Q02156 whole entry): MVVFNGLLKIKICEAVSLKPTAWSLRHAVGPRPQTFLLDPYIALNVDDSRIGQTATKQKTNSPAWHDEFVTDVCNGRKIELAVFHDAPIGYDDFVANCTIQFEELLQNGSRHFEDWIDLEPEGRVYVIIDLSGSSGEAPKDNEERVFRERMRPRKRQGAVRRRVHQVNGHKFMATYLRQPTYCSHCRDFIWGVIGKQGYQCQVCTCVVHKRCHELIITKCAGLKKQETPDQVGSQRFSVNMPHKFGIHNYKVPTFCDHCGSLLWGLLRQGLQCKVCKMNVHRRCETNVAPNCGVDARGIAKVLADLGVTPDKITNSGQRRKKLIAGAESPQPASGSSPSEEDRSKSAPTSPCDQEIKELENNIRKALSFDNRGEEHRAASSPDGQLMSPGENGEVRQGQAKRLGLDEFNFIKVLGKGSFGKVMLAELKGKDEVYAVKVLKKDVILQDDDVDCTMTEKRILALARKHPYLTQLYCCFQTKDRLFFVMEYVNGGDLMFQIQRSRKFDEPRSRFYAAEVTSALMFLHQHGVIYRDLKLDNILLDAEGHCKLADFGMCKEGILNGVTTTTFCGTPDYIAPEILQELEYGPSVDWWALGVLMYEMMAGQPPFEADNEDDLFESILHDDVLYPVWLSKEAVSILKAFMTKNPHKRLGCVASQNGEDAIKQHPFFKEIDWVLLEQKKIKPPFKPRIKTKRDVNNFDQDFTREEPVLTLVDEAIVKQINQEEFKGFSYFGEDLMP

[5] = target: T3, Protein kinase C epsilon type; test: Inhibition of human Protein kinase C epsilon; summary of the method: as §1
[6] = target: T4, Protein kinase C gamma type (Homo sapiens, UniProt P05129); test: Binding affinity for human Protein kinase C gamma with [Ca2+]; summary of the method: as §1
[7] = target: T2, Protein kinase C beta type; test: Binding affinity for human PKC beta-1; summary of the method: as §1
[8] = target: T4, Protein kinase C gamma type; test: Inhibition of human Protein kinase C gamma with [Ca2+]; summary of the method: as §1
[9] = target: T5, Protein kinase C delta type (Homo sapiens, UniProt Q05655); test: Binding affinity for human Protein kinase C delta; summary of the method: as §1
T5 sequence (Q05655 whole entry): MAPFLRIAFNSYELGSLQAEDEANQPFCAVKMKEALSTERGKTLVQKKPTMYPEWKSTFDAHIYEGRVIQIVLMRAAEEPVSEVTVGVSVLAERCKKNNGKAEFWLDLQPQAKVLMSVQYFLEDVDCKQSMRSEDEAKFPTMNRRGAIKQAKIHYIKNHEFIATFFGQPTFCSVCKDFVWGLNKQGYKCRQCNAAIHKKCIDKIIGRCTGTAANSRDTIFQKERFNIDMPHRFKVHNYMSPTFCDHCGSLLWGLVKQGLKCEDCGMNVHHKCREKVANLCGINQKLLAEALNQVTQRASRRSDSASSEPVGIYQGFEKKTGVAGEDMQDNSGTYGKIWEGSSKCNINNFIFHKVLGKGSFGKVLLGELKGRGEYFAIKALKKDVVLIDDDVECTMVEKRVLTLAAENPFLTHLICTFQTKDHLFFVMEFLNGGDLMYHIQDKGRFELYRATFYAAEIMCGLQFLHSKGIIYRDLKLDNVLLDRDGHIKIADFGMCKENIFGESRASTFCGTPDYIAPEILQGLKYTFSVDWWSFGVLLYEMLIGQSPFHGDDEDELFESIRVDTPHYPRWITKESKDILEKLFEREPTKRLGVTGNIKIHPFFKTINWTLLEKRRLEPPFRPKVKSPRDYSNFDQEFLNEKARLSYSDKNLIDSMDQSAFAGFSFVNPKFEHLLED

[10] = target: T5, Protein kinase C delta type; test: Inhibition of human Protein kinase C delta; summary of the method: as §1

T1 sequence (P28867 whole entry, the tested form may be a part): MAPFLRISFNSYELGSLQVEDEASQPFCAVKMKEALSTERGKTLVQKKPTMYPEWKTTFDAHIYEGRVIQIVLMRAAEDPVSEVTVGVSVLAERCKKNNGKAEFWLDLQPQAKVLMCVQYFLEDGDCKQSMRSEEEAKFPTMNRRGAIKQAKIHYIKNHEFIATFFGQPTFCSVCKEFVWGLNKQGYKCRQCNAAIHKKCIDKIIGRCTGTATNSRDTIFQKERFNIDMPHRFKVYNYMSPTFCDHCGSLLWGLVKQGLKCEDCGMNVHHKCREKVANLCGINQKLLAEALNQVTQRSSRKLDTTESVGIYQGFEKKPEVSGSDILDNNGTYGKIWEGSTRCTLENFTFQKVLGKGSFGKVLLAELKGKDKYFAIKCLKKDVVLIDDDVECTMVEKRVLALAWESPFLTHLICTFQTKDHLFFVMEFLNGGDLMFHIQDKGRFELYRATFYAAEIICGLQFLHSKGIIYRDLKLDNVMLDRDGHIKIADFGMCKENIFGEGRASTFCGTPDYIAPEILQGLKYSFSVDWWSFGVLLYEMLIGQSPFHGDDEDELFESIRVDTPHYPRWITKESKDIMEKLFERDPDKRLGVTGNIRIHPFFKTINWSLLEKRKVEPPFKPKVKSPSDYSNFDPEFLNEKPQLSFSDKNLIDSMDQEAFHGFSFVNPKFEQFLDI

Ki [1] [nM] | Ki [2] [nM] | SMILES | further results
16.8 | 67.8 | CC(C)[C@H]1C(=O)N[C@H](CO)Cc2cc(NC(=O)CCCCC(=O)Nc3ccc4c(c3)N(C)[C@@H](C(C)C)C(=O)N[C@H](CO)C4)ccc2N1C | –
– | 44.8 | CC(C)[C@H]1C(=O)N[C@H](CO)C1c1ccc(OC(=O)CCCCCCCCCCC(=O)Oc2ccc([C@H]3[C@@H](C(C)C)C(=O)N[C@@H]3CO)c3ccccc23)c2ccccc12 (stereo not given in full) | –
1.27 | 5.75 | CC(C)[C@H]1C(=O)N[C@H](CO)Cc2cc(NC(=O)CCCCCCCCC(=O)Nc3ccc4c(c3)N(C)[C@@H](C(C)C)C(=O)N[C@H](CO)C4)ccc2N1C | –
0.48 | 1.31 | CC(C)[C@H]1C(=O)N[C@H](CO)Cc2cc(NC(=O)CCCCCCCCCCC(=O)Nc3ccc4c(c3)N(C)[C@@H](C(C)C)C(=O)N[C@H](CO)C4)ccc2N1C | –
0.14 | 0.36 | CC(C)[C@H]1C(=O)N[C@H](CO)Cc2cc(NC(=O)CCCCCCCCCCCCCCC(=O)Nc3ccc4c(c3)N(C)[C@@H](C(C)C)C(=O)N[C@H](CO)C4)ccc2N1C | –
0.33 | 0.78 | CC(C)[C@H]1C(=O)N[C@H](CO)Cc2cc(NC(=O)CCCCCCCCCCCCC(=O)Nc3ccc4c(c3)N(C)[C@@H](C(C)C)C(=O)N[C@H](CO)C4)ccc2N1C | Ki [3]: 1.42 nM; Kd [4]: 0.37 nM; Ki [5]: 0.55 nM; Kd [6]: 0.16 nM; Kd [7]: 0.19 nM; Ki [8]: 1.5 nM; Kd [9]: 1 nM; Ki [10]: 2.12 nM
0.11 | 0.38 | CC(C)[C@H]1C(=O)N[C@H](CO)Cc2cc(NC(=O)CCCCCCCCCCCCCCCCCCCCC(=O)Nc3ccc4c(c3)N(C)[C@@H](C(C)C)C(=O)N[C@H](CO)C4)ccc2N1C | –
30.6 | 170 | CC(C)[C@H]1C(=O)N[C@H](CO)Cc2cc(NC(=O)CCCCCCC(=O)Nc3ccc4c(c3)N(C)[C@@H](C(C)C)C(=O)N[C@H](CO)C4)ccc2N1C | –
4.4 | 21.6 | CC(C)[C@H]1C(=O)N[C@H](CO)Cc2cc(NC(=O)CCCCCCCCC(=O)Nc3ccc(O)c4ccccc34)ccc2N1C | –
